Test results as given in publication PMC3086766 (Bioconjugate chemistry, 2011).
Values joined by “and” are separate entries in the source; they are usually repeats but may differ in a detail not shown here. Identical values can stand only once.

Legend:
[1] = target: AD plaques (β-amyloid plaques) in human brain tissue homogenates (Homo sapiens, UniProt P05067); assay: In vitro competition binding assay against [18F]-AV-45 in AD brain homogenates
How it was run: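 Gray matter from human Alzheimer's brain sections with plaques, homogenized in PBS pH 7.2 (20–50 μg per tube). Incubated with [18F]-AV-45 and competitor (10−5–10−10 M, serially diluted in PBS with 0.1% BSA) in 1 mL final, 37 °C for 120 min. IMPY 600 nM defined nonspecific binding. Bound and free separated by vacuum filtration. Ki by nonlinear regression; n = 5–6.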

male ICR mice = assay: In-vivo biodistribution study in mice; parameters: species or system mouse; settings: for Blood uptake / Bone uptake / Brain uptake / Heart uptake / Kidney uptake / Liver uptake / Lung uptake / Muscle uptake / Pancreas uptake / Skin uptake / Spleen uptake: iv tail vein; for in vivo de-fluorination (from bone (femur) values): within 30 min post injection
How it was run: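 Normal male ICR mice (20–25 g), 6 per group, under isoflurane (1–2%, 1 L oxygen/min). Each received 25 μCi radiotracer in 0.15 mL saline via lateral tail vein. Killed by cardiac excision under anesthesia at 2 and 30 min. Organs weighed and gamma-counted. Percent dose per gram calculated against counts of 1.0% of initial dose, taken from 100-fold diluted injectate aliquots.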

AD plaques (β-amyloid plaques) in human brain tissue homogenates, sequence (P05067 672-713 limits assumed): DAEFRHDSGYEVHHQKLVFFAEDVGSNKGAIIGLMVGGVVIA

SMILES | Blood uptake (male ICR mice; 2 min post injection) [% dose/gram] | Bone uptake (male ICR mice; 2 min post injection) [% dose/gram] | Brain uptake (male ICR mice; 2 min post injection) | Heart uptake (male ICR mice; 2 min post injection) [% dose/gram] | Kidney uptake (male ICR mice; 2 min post injection) [% dose/gram] | Liver uptake (male ICR mice; 2 min post injection) [% dose/gram] | Lung uptake (male ICR mice; 2 min post injection) [% dose/gram] | Muscle uptake (male ICR mice; 2 min post injection) [% dose/gram] | Pancreas uptake (male ICR mice; 2 min post injection) [% dose/gram] | Skin uptake (male ICR mice; 2 min post injection) [% dose/gram] | Spleen uptake (male ICR mice; 2 min post injection) [% dose/gram] | Blood uptake (male ICR mice; 30 min post injection) [% dose/gram] | Bone uptake (male ICR mice; 30 min post injection) [% dose/gram] | Brain uptake (male ICR mice; 30 min post injection) | Heart uptake (male ICR mice; 30 min post injection) [% dose/gram] | Kidney uptake (male ICR mice; 30 min post injection) [% dose/gram] | Liver uptake (male ICR mice; 30 min post injection) [% dose/gram] | Lung uptake (male ICR mice; 30 min post injection) [% dose/gram] | Muscle uptake (male ICR mice; 30 min post injection) [% dose/gram] | Pancreas uptake (male ICR mice; 30 min post injection) [% dose/gram] | other results
CNc1ccc(/C=C/c2ccc(OCCOCCOCCNC(=O)CO/N=C/c3ccc(OCCOCCOCCF)nc3)nc2)cc1 [[^18F]23, 2-((E)-(6-(2-(2-(2-fluoroethoxy)ethoxy)ethoxy)pyridin-3-yl)methyleneaminooxy)-N-(2-(2-(2-(5-((E)-4-(methylamino)styryl)pyridin-2-yloxy)ethoxy)ethoxy)ethyl)acetamide] | 9.34 ± 1.37 | 2.00 ± 0.33 | 1.69 % dose/gram and 1.69 ± 0.44 % dose/gram | 13.1 ± 3.08 | 14.1 ± 2.85 | 22.2 ± 3.99 | 7.09 ± 1.37 | 1.32 ± 0.50 | 5.13 ± 1.08 | 0.79 ± 0.20 | 4.81 ± 1.18 | 4.94 ± 0.91 | 2.27 ± 0.41 | 0.96 ± 0.16 % dose/gram | 3.72 ± 0.84 | 6.83 ± 1.93 | 19.1 ± 3.65 | 3.53 ± 0.38 | 1.56 ± 0.27 | 2.28 ± 0.48 | Ki [1]: 11.8 ± 3.06 nM; Skin uptake (male ICR mice; 30 min post injection): 1.50 ± 0.25 % dose/gram; Spleen uptake (male ICR mice; 30 min post injection): 3.57 ± 0.68 % dose/gram; in vivo de-fluorination (from bone (femur) values) (male ICR mice): very little de-fluorination
CNc1ccc(/C=C/c2ccc(OCCOCCOCCOCCOCCOCCNC(=O)CO/N=C/c3ccc(OCCOCCOCCF)nc3)nc2)cc1 [[^18F]24, 2-((E)-(6-(2-(2-(2-fluoroethoxy)ethoxy)ethoxy)pyridin-3-yl)methyleneaminooxy)-N-(17-(5-((E)-4-(methylamino)styryl)pyridin-2-yloxy)-3,6,9,12,15-pentaoxaheptadecyl)acetamide] | 4.19 ± 1.04 | 1.76 ± 0.31 | 0.48 % dose/gram and 0.48 ± 0.12 % dose/gram | 12.3 ± 1.79 | 15.4 ± 3.54 | 29.4 ± 5.09 | 3.70 ± 1.06 | 1.42 ± 0.46 | 3.32 ± 0.58 | 1.14 ± 0.44 | 3.11 ± 0.45 | 2.81 ± 0.22 | 1.62 ± 0.10 | 0.92 % dose/gram and 0.92 ± 0.11 % dose/gram | 4.17 ± 0.61 | 7.78 ± 0.85 | 10.9 ± 1.17 | 2.43 ± 0.33 | 2.01 ± 0.21 | 2.22 ± 0.23 | Skin uptake (male ICR mice; 30 min post injection): 1.78 ± 0.13 % dose/gram; Spleen uptake (male ICR mice; 30 min post injection): 1.63 ± 0.19 % dose/gram; in vivo de-fluorination (from bone (femur) values) (male ICR mice): very little de-fluorination
